Among the data in ChEMBL document CHEMBL5325390, “1,2,4-Triazole-3-thione analogues with an arylakyl group at position 4 as metallo-β-lactamase inhibitors” (Bioorg Med Chem, 2022) are inhibition, Ki and MIC values, retold here.

Experiment [1] has as its target Metallo-beta-lactamase type 2 (Bacteria) (UniProt C7C422). Briefly: Inhibition of NDM1 (unknown origin) expressed in Escherichia coli BL21(DE3) assessed as substrate hydrolysis at 100 uM by UV-Vis spectrophotometric analysis relative to control. In a few lines: (§1)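 Single-point screen at 100 or 200 µM inhibitor against purified MBL (1–70 nM) with 150 µM imipenem or meropenem reporter substrate, 50 mM HEPES pH 7.5, 30 °C. Initial hydrolysis rate read by absorbance at 300 nm and compared with the uninhibited reaction. Triplicate.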

Experiment [2] has as its target Beta-lactamase VIM-1 (Bacteria, UniProt Q8GDC1). The experiment can be described thus: Binding affinity to VIM-1 (unknown origin) expressed in Escherichia coli BL21(DE3) assessed as inhibition constant by measuring rate of substrate hydrolysis by UV-Vis spectrophotometric analysis. In a few lines: (§2)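 Purified MBL (1–70 nM) with 150 µM imipenem or meropenem as reporter substrate, 50 mM HEPES pH 7.5, 30 °C. Hydrolysis followed by absorbance at 300 nm without and with inhibitor (0.5 µM–1 mM). Ki from the slope of v0/vi vs [I] under a competitive model, or from Dixon plots varying inhibitor and substrate. […] Triplicate, mean ± SD.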

In experiment [3] the target is Metallo-beta-lactamase type 2 (Bacteria) (UniProt C7C422). The experiment can be described thus: Inhibition of NDM1 (unknown origin) expressed in Escherichia coli BL21(DE3) assessed as substrate hydrolysis at 200 uM by UV-Vis spectrophotometric analysis relative to control. In a few lines:
as §1

Experiment [4] deals with metallo-β-lactamase IMP-1 (Pseudomonas aeruginosa). The experiment can be described thus: Inhibition of IMP1 (unknown origin) expressed in Escherichia coli BL21(DE3) assessed as substrate hydrolysis at 100 uM by UV-Vis spectrophotometric analysis relative to control.
Experiment [5] has the same test system. The experiment can be described thus: Inhibition of IMP1 (unknown origin) expressed in Escherichia coli BL21(DE3) assessed as substrate hydrolysis at 200 uM by UV-Vis spectrophotometric analysis relative to control.
Experiment [6] concerns metallo-β-lactamase VIM-2 (Pseudomonas aeruginosa). Briefly: Inhibition of VIM-2 (unknown origin) expressed in Escherichia coli BL21(DE3) assessed as substrate hydrolysis at 100 uM by UV-Vis spectrophotometric analysis relative to control.
Experiment [7] shares this test system. The experiment can be described thus: Inhibition of VIM-2 (unknown origin) expressed in Escherichia coli BL21(DE3) assessed as substrate hydrolysis at 200 uM by UV-Vis spectrophotometric analysis relative to control.
Experiment [8] concerns metallo-β-lactamase VIM-4 (Pseudomonas aeruginosa). The experiment can be described thus: Inhibition of VIM-4 (unknown origin) expressed in Escherichia coli BL21(DE3) assessed as substrate hydrolysis at 100 uM by UV-Vis spectrophotometric analysis relative to control.
For experiment [9] the test system is unchanged. The experiment can be described thus: Inhibition of VIM-4 (unknown origin) expressed in Escherichia coli BL21(DE3) assessed as substrate hydrolysis at 200 uM by UV-Vis spectrophotometric analysis relative to control.
The nature of experiment [10]: Binding affinity to VIM-2 (unknown origin) expressed in Escherichia coli BL21(DE3) assessed as inhibition constant by measuring rate of substrate hydrolysis by UV-Vis spectrophotometric analysis. The essentials:
as §2

Experiment [11] is described as follows: Binding affinity to VIM-4 (unknown origin) expressed in Escherichia coli BL21(DE3) assessed as inhibition constant by measuring rate of substrate hydrolysis by UV-Vis spectrophotometric analysis. In a few lines: as §2
For experiment [12], the system named is Klebsiella pneumoniae. Briefly: Antimicrobial synergistic activity against blaVIM-1-producing multidrug-resistant Klebsiella pneumoniae 7023 clinical isolate assessed as meropenem MIC at 32 ug/ml by CLSI based broth microdilution method (reference value: 16 ug/ml). Type of experiment: functional. The following applies: dose 32 µg/ml.
Experiment [13] deals with Klebsiella pneumoniae. Briefly: Antimicrobial synergistic activity against blaVIM-4-producing multidrug-resistant Klebsiella pneumoniae VA416/02 clinical isolate assessed as meropenem MIC at 32 ug/ml by CLSI based broth microdilution method (reference value: 16 ug/ml). Type of experiment: functional. The following applies: dose 32 µg/ml.
The nature of experiment [14]: Binding affinity to IMP1 (unknown origin) expressed in Escherichia coli BL21(DE3) assessed as inhibition constant by measuring rate of substrate hydrolysis by UV-Vis spectrophotometric analysis. The essentials: as §2
For experiment [15], the system named is Escherichia coli. Briefly: Synergistic antimicrobial activity against blaNDM-1-producing multidrug-resistant Escherichia coli SI-004M clinical isolate assessed as meropenem MIC at 32 ug/ml by CLSI based microdilution method (reference value: 64 ug/ml). Type of experiment: functional. Conditions: dose 32 µg/ml.

Sequence of Metallo-beta-lactamase type 2 (Bacteria) (C7C422 whole entry): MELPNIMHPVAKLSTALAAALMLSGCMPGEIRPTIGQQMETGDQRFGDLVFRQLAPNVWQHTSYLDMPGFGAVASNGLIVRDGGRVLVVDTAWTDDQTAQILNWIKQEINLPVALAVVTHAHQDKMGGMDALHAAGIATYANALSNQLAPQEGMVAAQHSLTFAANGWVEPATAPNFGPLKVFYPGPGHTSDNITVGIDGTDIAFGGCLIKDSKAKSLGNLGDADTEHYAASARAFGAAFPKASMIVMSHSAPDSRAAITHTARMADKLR

On to `O=C(O)c1ccc(-n2c(S)nnc2-c2ccccc2)cc1`, for which the inhibition in [1] was < 30%.
`S=c1[nH]nc(-c2ccc3ccccc3c2)n1CCc1ccccc1`: the Ki in [2] came out at 3700 nM. The inhibition was < 30% in [1]; < 50% in experiment [3]; < 30% in experiment [4]; < 50% in experiment [5]; < 30% in experiment [6]; < 50% in experiment [7]. The inhibition in experiment [8] is < 30%; in experiment [9], < 50%.
With `COc1ccc(O)c(-c2n[nH]c(=S)n2CCc2ccc(O)cc2)c1`, the Ki in [2] is 1600 nM; in [10] it was 3900 nM; in experiment [11] it was 1900 nM. In addition, the inhibition was < 30% in experiment [1], < 50% in experiment [3], < 30% in [4] and < 50% in experiment [5]. Further, the MIC in [12] and in [13] was 2 µg/mL throughout.
For the compound `S=c1[nH]nc(-c2cc(Cl)cc(Cl)c2)n1/N=C/c1ccc(OCc2ccccc2)cc1`, the Ki in experiment [11] was determined as 600 nM; in [14] (read-out: Ki), 100 nM. Further, the inhibition in [6] is < 30%.
Turning to `COc1ccc(O)c(-c2n[nH]c(=S)n2CCc2ccc(OCc3ccccc3)cc2)c1`, the Ki in experiment [2] came out at 11100 nM; in experiment [11], 540 nM. Moreover, the inhibition in experiment [1] is < 30%; in experiment [3], < 50%; in experiment [4] it was 35%; in experiment [6] it was < 30%; in experiment [7], < 50%.
`Cc1ccccc1-c1n[nH]c(=S)n1CCc1ccc(O)cc1`: the Ki in [11] amounted to 1600 nM. For the same compound, the values for the inhibition in experiment [1], in experiment [3] and in [4] were < 30%, < 50% and 56%, respectively.
Regarding `O=C1OC(Cn2c(-c3ccccc3)n[nH]c2=S)c2ccccc21` (configuration not stated), the figures for the Ki in experiment [2] and in [11] were 750 nM and 7800 nM, respectively. For the same compound, the inhibition in [1] was 51%; in [4], < 30%; in [5], < 50%; in experiment [6] it was < 30%; in [7] it was < 50%. Further, the figures for the MIC in experiment [12], in experiment [13] and in experiment [15] were 2 µg/mL, 2 µg/mL and 64 µg/mL, respectively.
On to `CC(Cn1c(-c2ccccc2)n[nH]c1=S)c1ccccc1` (configuration not stated), for which the inhibition is < 30% in [1]; < 50% in experiment [3]; 55% in [4]; < 30% in experiment [6]; < 50% in experiment [7]; < 30% in [8]. The inhibition in experiment [9] is < 50%.
With `O=C1OC(Cn2c(-c3ccc(-c4ccccc4)cc3)n[nH]c2=S)c2ccccc21` (configuration not stated), the inhibition in experiment [1] was < 30%; in experiment [3], < 50%; in [4], 48%; in [6], < 30%; in [7], < 50%.
With `Cc1ccccc1CCn1c(-c2ccccc2)n[nH]c1=S`, the inhibition is < 30% in [1]; < 50% in [3]; < 30% in [4]; < 50% in experiment [5]; < 30% in experiment [6]; < 50% in experiment [7].
As for `S=c1[nH]nc(-c2ccccc2)n1CCc1ccccc1`, the results for the Ki in experiment [2] and in experiment [11] were 3200 nM and 2100 nM, respectively. Further, the inhibition is < 30% in experiment [1]; < 50% in [3]; < 30% in experiment [4]; < 50% in experiment [5]; < 30% in [6]; < 50% in experiment [7]. In addition, the MIC was 2 µg/mL in experiment [12], 2 µg/mL in experiment [13] and 64 µg/mL in experiment [15].
As to `Cc1ccccc1-c1n[nH]c(=S)n1CCc1ccccc1`, the Ki in [2] was 3300 nM; in experiment [10] it was 9400 nM; in [11], 2400 nM; in experiment [14] (read-out: Ki(app)), 14000 nM. The inhibition was < 30% in experiment [1] and < 50% in experiment [3]. Moreover, the minimal inhibitory concentration (MIC) in [12] and in experiment [13] was 4 µg/mL each time.
Consider `S=c1[nH]nc(-c2ccc3ccccc3c2)n1[C@@H]1C[C@H]1c1ccccc1`, for which the inhibition was < 30% in [1]; < 50% in experiment [3]; < 30% in [4]; < 50% in experiment [5]; < 30% in experiment [6]; < 50% in experiment [7]. Moreover, the inhibition in experiment [8] was 35%.
Consider `Sc1nnc(-c2ccccc2)n1-c1ccccc1`, for which the Ki in experiment [2] was 3200 nM; in experiment [10] it was 16000 nM. Further, the inhibition in experiment [1] was < 30%.
Regarding `O=C(NCc1ccccc1)c1ccccc1CCn1c(-c2ccccc2)n[nH]c1=S`, the inhibition is 45% in experiment [1]; 45% in [4]; < 30% in experiment [6]; < 50% in experiment [7]; < 30% in experiment [8]; < 50% in experiment [9].
`FC(F)(F)c1ccc(CCn2c(-c3ccccc3)n[nH]c2=S)cc1`: the inhibition is < 30% in experiment [1]; < 50% in experiment [3]; < 30% in experiment [4]; < 50% in experiment [5]; < 30% in experiment [6]; < 50% in experiment [7].
Regarding `Cn1cccc1-c1n[nH]c(=S)n1CC1OC(=O)c2ccccc21` (configuration not stated), the figures for the Ki in [2] and in experiment [11] were 2200 nM and 2500 nM, respectively. Further, the inhibition in [1] came to 31%; in experiment [4], 30%; in [6], 38%. Further, the minimal inhibitory concentration (MIC) in experiment [12] is 2 µg/mL; in experiment [13], 2 µg/mL; in [15], 32 µg/mL.
As to `O=C(O)c1ccccc1CCn1c(-c2cccc(-c3ccccc3)c2)n[nH]c1=S`, the Ki turned out to be 80 nM in [10] and 2100 nM in [11]. Further, the inhibition in [1] and in [4] was < 30% throughout.
Take `Oc1ccc(CCn2c(-c3cc(-c4ccccc4)ccc3O)n[nH]c2=S)c(O)c1`: the Ki came out at 760 nM in experiment [2], 1900 nM in experiment [10] and 850 nM in experiment [11]. The inhibition came to 38% in experiment [1] and 44% in [4]. In addition, the MIC in [12] worked out at 1 µg/mL; in experiment [13] it was 2 µg/mL; in experiment [15] it was 64 µg/mL.
As for `O=C1OC(Cn2c(-c3cccc(-c4ccccc4)c3)n[nH]c2=S)c2ccccc21` (configuration not stated), the inhibition is < 30% in experiment [1]; < 50% in experiment [3]; < 30% in experiment [4]; < 50% in experiment [5]; < 30% in [6]; < 50% in experiment [7].
`Oc1ccc(CCn2c(-c3ccc4ccccc4c3)n[nH]c2=S)cc1`: the Ki in experiment [2] amounted to 3300 nM; in experiment [11], 3200 nM; in experiment [14] (read-out: Ki), 24000 nM. Besides, the inhibition in experiment [1] was < 30%; in [3] it was < 50%; in experiment [6] it was < 30%; in [7] it was < 50%.
As for `S=c1[nH]nc(-c2cccc(-c3ccccc3)c2)n1[C@@H]1C[C@H]1c1ccccc1`, the inhibition in [1] was 69%; in [4], < 30%; in [5], < 50%; in experiment [6], < 30%; in [7], < 50%; in experiment [8] it was < 30%. The inhibition in [9] was < 50%.
